This is one part of a sample in which hits are shown more often than they occur.
HSF1 inh: HSF1 inhibition. activity change, negative = inhibition, % at 7.5 µM (by protocol). NIH3T3-HGL HSE-luciferase, MG132-induced, luminescence 8 h; stronger effect = lower value. AID 2098. hit rate 0.77% among 300,000;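 active = more than half of replicate wells show activity change below -50%, luminescence cut by over half; inconclusive = some wells, but at most half, below -50%; inactive = no replicate well below -50%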;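 also: luciferase reports HSF-1 transcriptional activity via heat shock element; 0% = median of DMSO wells and -100% = zero luminescence signal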
HSF1 activator: increases HSF-1 driven luciferase reporter signal; activation, % at 9 µM; hit rate 1.7% among 300,000; AID 504408; NIH3T3-HGL HSF-1 luciferase reporter, MG132, 8 h; 100% = twice DMSO control signal;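 active = mean replicate activation of at least 50% with a set share of replicates each reaching 50%; inconclusive = only one of those two conditions met; inactive = mean below 50% and too few replicates reaching it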;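 also: 0% = median of the neutral control wells and 100% = twice that signal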
Hsp70 activator: Hsp70 transcriptional activation, primary screen. HeLa Hsp70 promoter luciferase reporter, luminescence; scaled: vehicle 0, proteasome-inhibitor control 100%. AID 1203. activation, % at 10 µM. hit rate 0.04% among 200,000;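 active = activation above the mean across all tested compounds plus 3 SD, cutoff set per campaign, cut at about 5.5% in these data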;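 also: 100% = MG132 at 30 µM as the positive control and 0% = DMSO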
T cruzi repl: T. cruzi replication inhibition; AID 1885; inhibition, % (test concentration not listed); hit rate 1.4% among 300,000; T. cruzi beta-gal in NIH3T3, luminescence, 90 h;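 active = mean inhibition across valid replicates above about 55%, limit read from the data; inconclusive = mean below that limit but half or more replicates reach it; inactive = mean below it, under half of replicates reach it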;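 also: signal also drops with host cell toxicity which is not excluded here; 0% = plate median of DMSO wells and 100% = zero luminescence signal; higher percent means less beta-gal luminescence so fewer parasites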
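Incubation – ≥90 h infection period, 3 h prior cell attachment · System – NIH/3T3 fibroblasts plus reporter T. cruzi · Doses – compound pinned at 50 nL/well, DMSO · Read-out basis – percent inhibition of parasite-derived β-gal signal · Signal – luminescent β-galactosidase signal after 60 min lysis · Also added – 5000 T. cruzi trypomastigotes/well · Medium – Low-serum DMEM with 2% FBS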
L major viab: reduces viability of Leishmania major promastigotes | resazurin fluorescence viability | inhibition, % at 10 µM | hit rate 9% among 200,000 | AID 1063; in the data active = inhibition above about 50%;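 also: promastigotes grown with compound for 44 hours at 28 °C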
Starred values were filed as active, the others as inactive; ? = inconclusive; . = not tested or not shown.

SMILES	HSF1 inh	HSF1 activator	Hsp70 activator	T cruzi repl	L major viab
Cc1ccc(OCCC(=O)N(CCC(C)C)c2c(N)n(Cc3ccccc3)c(=O)[nH]c2=O)cc1	-4	-1	.	-4	.
CCN(CC(=O)N1CCC(C)CC1)S(=O)(=O)c1ccc(C)cc1	-2	18	.	-3	.
CCOc1ccc2c(c1)C(C)=CC(C)(C)N2C(=O)Nc1ccccc1	16	31	0	15	50*
O=S(=O)(Nc1nc2ccccc2nc1N1CCN(c2ccccc2F)CC1)c1ccc(Cl)cc1	-2	7	0	-1	-2
COCC1CCN(C(=O)c2ccc(OC3CCN(Cc4ccccn4)CC3)cc2)C1 (centres undefined)	-6	-7	.	-13	.
N#CC1=C(N)N(c2ccccc2)C2=C(C(=O)CCC2)C1c1cccs1 (centres undefined)	-3	-11	0	20	73*
Brc1cccc(Nc2nc(-c3cccnc3)cs2)c1	10	-3	.	39	.
O=C(Nc1ccccn1)c1csc2c1CCCC2	43	53*	0	-10	-6
CCOC(=O)c1c(C)[nH]c(C)c1C(=O)COC(=O)/C=C/c1cccc(Cl)c1	.	.	0	-6	0
CCCCNCCCOc1ccc(C)cc1Br	-4	4	0	47	90*
Clc1ccccc1OCCCn1ccnc1	-4	1	.	1	.
Cc1c(C(=O)NCc2cccnc2)sc2nc(-c3ccccc3)cn12	12	27	.	-22	.
CCN1CCCc2cc(CN(CCN3CCOCC3)C(=S)Nc3ccccc3OC)ccc21	0	-5	0	57*	20
CCOC(=O)C1=C(C)NC2=C(C(=O)CC(c3ccc(OC)c(OC)c3)C2)C1c1ccc(C)o1 (centres undefined)	.	.	0	.	7
COc1ccccc1NC(=O)COC(=O)c1ccccc1C(=O)N1CCN(c2ccccc2)CC1	-3	4	0	-1	6
CS(=O)(=O)N(CC(=O)Nc1c(F)cccc1F)c1ccc(C23CC4CC(CC(C4)C2)C3)cc1	-15	-26	0	70*	20
Cc1nn(-c2ccccc2)c(N)c1N=Nc1ccc2ccccc2c1	41	78*	0	-26	-1
Cc1cc2nc(-c3ccc(SCC(=O)Nc4ccc5c(c4)OCCO5)nc3)[nH]c2cc1C	.	.	0	18	29
COc1ccc(OC)c(NC(=O)C2CCCN(S(=O)(=O)c3c(C)nn(C)c3C)C2)c1 (centres undefined)	-72*	-78	.	7	.
O=C(COC(=O)c1cc(Cl)ccc1[N+](=O)[O-])NCc1ccc(Cl)cc1Cl	-9	-7	0	-3	62*
CCCc1cc(C(=O)Nc2cc(C)ccc2O)no1	97	120*	.	-26	.
Cc1ccccc1Cn1cc(S(=O)(=O)c2ccc(C(C)C)cc2)c(=O)c2cc3c(cc21)OCO3	57	78*	.	43	.
CCn1c(SCC(=O)Nc2cc(C)on2)nnc1-c1ccc(S(=O)(=O)N2CCCC2)cc1	-4	-1	0	-3	69*
COc1ccccc1NS(=O)(=O)c1cc(NC(=O)C(C)(C)C)ccc1N1CCOCC1	-5	-13	.	-4	.
CC(=O)Nc1ccc(CN2CCC(CO)(CCOc3ccccc3)CC2)cc1	-56*	-62	0	10	49
SMILES	HSF1 inh	HSF1 activator	Hsp70 activator	T cruzi repl	L major viab
CC(C)(C)NC(=O)C(=O)N/N=C/c1ccc(Br)cc1	11	13	0	-5	6
O=c1[nH]c(Nc2ccc3c(c2)OCCO3)nnc1Cc1ccccc1	-2	33	0	-7	-6
CCc1ccc2[nH]c3nc(N/N=C/c4ccc(O)cc4O)nnc3c2c1	3	16	.	57*	.
O=C(N1CCCCCC1)N1CCN(S(=O)(=O)c2ccccc2)CC1	-4	-2	0	5	5
CC1CCCCN1CCCNC(=O)CCCN1C(=O)c2cccnc2Sc2ccccc21 (centres undefined)	2	13	.	-2	.
Cc1nn(Cc2ccccc2)c(C)c1NC(=O)c1ccc([N+](=O)[O-])cc1[N+](=O)[O-]	-1	-2	0	56*	63*
COc1ccc(C(C)(C)C)cc1NC(=O)Nc1ccc2c(c1)OCO2	-34	-39	0	32	100*
Cc1cc(C)c(NC(=O)CO/N=C2\CCCc3nonc32)c(C)c1	7	12	0	-3	-4
CCOC(=O)c1ccc(NC(=O)CSc2ccc(-c3ccncc3)nn2)cc1	0	4	0	22	75*
COC(=O)c1ccc2nc(C)cc(Nc3ccc(N(C)C)cc3)c2c1	11	5	0	9	67*
CSCCC(NS(=O)(=O)c1cccs1)C(=O)NCc1ccccc1 (centres undefined)	-52*	-57	0	5	-3
CC(=O)N/C(=N\OCc1ccccc1Cl)c1nonc1NC(C)=O	-7	-25	0	2	40
COc1ccccc1N(CC(=O)NC(C)C)S(=O)(=O)c1cccs1	-5	7	0	0	-7
Cc1noc(NS(=O)(=O)c2ccc(N3Cc4ccccc4C3=O)cc2)c1C	-85*	-89	0	5	-4
O=c1c2c([N+](=O)[O-])cc([N+](=O)[O-])cc2sn1-c1ccc(Br)cc1	.	.	0	.	-10
O=C(C1=C[C@@H](c2ccc(Br)cc2)C[C@@H](OCCCCO)O1)N1CCN(Cc2ccc3c(c2)OCO3)CC1	13	2	0	24	43
COc1cc(CNCCc2ccccc2)ccc1OCc1ccc(Cl)nc1	.	.	0	51	100*
CC(OC(=O)c1cc(Br)ccc1O)C(=O)NC1(C#N)CCCCC1 (centres undefined)	-4	5	.	-4	.
Cc1ccc(CNC(=O)C2CCCN(C(=O)N(C)C)C2)cc1 (centres undefined)	-5	0	0	-13	86*
COc1ccc(C(=O)NC(=S)N(Cc2ccccc2)Cc2ccccc2)cc1	-15	-10	0	52	90*
CCCCn1c(N)c(N(CCOC)C(=O)CCCc2nc3ccccc3c(=O)[nH]2)c(=O)[nH]c1=O	-2	-9	.	-11	.
Cc1ccc(S(=O)(=O)/C(C#N)=C/c2c(N3CCN(C)CC3)nc3c(C)cccn3c2=O)cc1	-3	12	0	20	0
COc1ccc(NC(=O)N2c3ccc(OC)cc3C(C)=CC2(C)C)cc1	-6	1	0	-15	30
C/C(Cn1cnc([N+](=O)[O-])n1)=N\NC(=O)c1ccccc1F	20	?	1	75*	0
Cc1cccc(OCC(=O)N/N=C/c2cc([N+](=O)[O-])ccc2N2CCOCC2)c1	-8	-6	0	10	87*
CN1CCN(c2ccc(S(=O)(=O)N3CCCCC3)cc2NC(=O)CSCc2ccccc2)CC1	0	0	.	67*	.
CCOC(=O)c1ccc(N=c2sc(C(=O)OC)cc(=O)n2-c2ccc(C(=O)OCC)cc2)cc1	69	105*	0	39	100*
COc1cccc(-c2cc(N3C(=O)Nc4ccccc4N3O)n[nH]2)c1	3	13	0	-4	-1

Screening data as filed in PubChem BioAssay.
